These results are taken from ChEMBL document CHEMBL1133747, “A rational approach to the design and synthesis of a new bradykinin B(1) receptor antagonist” (J Med Chem, 2000).

Assay [1] deals with T1, B2 bradykinin receptor (Homo sapiens) (UniProt P30411).
T1 sequence (whole entry): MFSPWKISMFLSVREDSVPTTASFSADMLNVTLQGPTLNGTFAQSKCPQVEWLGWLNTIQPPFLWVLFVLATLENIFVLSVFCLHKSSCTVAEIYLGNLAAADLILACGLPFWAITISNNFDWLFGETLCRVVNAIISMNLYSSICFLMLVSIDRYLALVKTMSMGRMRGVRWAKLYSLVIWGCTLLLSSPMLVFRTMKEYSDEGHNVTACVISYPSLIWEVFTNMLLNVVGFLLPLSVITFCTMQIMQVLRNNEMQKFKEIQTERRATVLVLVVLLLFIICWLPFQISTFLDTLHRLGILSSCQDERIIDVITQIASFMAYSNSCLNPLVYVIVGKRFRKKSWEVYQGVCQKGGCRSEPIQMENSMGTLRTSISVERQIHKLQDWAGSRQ
The assay can be described thus: Binding affinity towards human cloned B2 receptor was determined using [3H]BK as radioligand; Inactive.

Another assay deals with T2, B2 bradykinin receptor (Homo sapiens, UniProt P30411).
T2 sequence (P30411 whole entry): T1 sequence (whole entry)
The assay can be described thus: Binding affinity towards human cloned B2 receptor was determined using [3H]BK as radioligand.

For another assay, the species on record is Homo sapiens. The assay can be described thus: Competitive inhibition of the contraction of the human umbilical vein induced by the potent B1 receptor agonist [des-Arg10]-kallidin. The conditions noted are these: read-out: pA2 (converted). It is filed as functional. The essentials:
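Human umbilical vein rings (3-4 mm) incubated overnight at 37 °C in Krebs (B1 induction), then set in organ baths at 37 °C, 95% O2/5% CO2, stretched to 1 g. Antagonist or vehicle 15 min before [des-Arg10]-kallidin concentration-response curve (one per ring), expressed as % of 1 µM U46619 maximal contraction.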

For the next assay, the target named is T3, B1 bradykinin receptor (Homo sapiens, UniProt P46663).
T3 sequence (P46663 whole entry): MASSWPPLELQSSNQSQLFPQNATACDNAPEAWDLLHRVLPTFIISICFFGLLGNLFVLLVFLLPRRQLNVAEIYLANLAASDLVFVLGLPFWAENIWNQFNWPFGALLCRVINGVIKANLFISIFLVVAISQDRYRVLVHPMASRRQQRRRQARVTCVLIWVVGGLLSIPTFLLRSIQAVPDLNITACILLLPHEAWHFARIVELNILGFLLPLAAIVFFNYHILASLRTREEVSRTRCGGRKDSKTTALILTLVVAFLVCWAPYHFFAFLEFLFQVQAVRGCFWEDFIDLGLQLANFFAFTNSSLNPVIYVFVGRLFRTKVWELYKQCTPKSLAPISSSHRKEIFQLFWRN
The assay can be described thus: Binding affinity towards human cloned B1 receptor was determined using [3H][des-Arg10-Leu9]-kallidin as radioligand.

The species entered for a further assay is Rattus norvegicus. The assay can be described thus: Compound was tested for antagonist activity on rat ileum longitudinal smooth muscle. It is filed as functional. The settings on record: read-out: pA2 (converted).
Assay [2] concerns the target T4, B1 bradykinin receptor (Homo sapiens) (UniProt P46663).
T4 sequence (whole entry): T3 sequence (P46663 whole entry)
The assay can be described thus: Binding affinity towards human cloned B1 receptor was determined using [3H][des-Arg10-Leu9]-kallidin as radioligand; No significant affinity at 10E-5 M.

The target of assay [3] is T4, B1 bradykinin receptor (Homo sapiens). The assay can be described thus: Binding affinity towards human cloned B1 receptor was determined using [3H][des-Arg10-Leu9]-kallidin as radioligand; No significant affinity at 10 uM.

Activity calls are given as the source filed them. No cut-off for these calls is given here. Square brackets hold non-standard residues; d marks the D form. Peptide text beside a SMILES is read from it. ξ: configuration not given here. Oic(3aξ,7aξ) = O=C(O)[C@@H]1CC2CCCCC2N1; Tic = O=C(O)[C@@H]1Cc2ccccc2CN1; Aun = NCCCCCCCCCCC(=O)O

On to `NCCCC[C@H](N)C(=O)N[C@@H](CCCN=C(N)N)C(=O)N1CCC2(CC1)CN(CC(=O)N[C@@H]1CSc3ccccc3N(CC(=O)O)C1=O)C(=O)N2CCc1ccccc1`, for which the NA result in assay [1] is “inactive”. For the molecule `NCCCC[C@H](N)C(=O)N[C@@H](CCCN=C(N)N)C(=O)N1CCC2(CC1)C(=O)N(CC(=O)N[C@@H](CO)C(=O)N[C@@H]1CSc3ccccc3N(CC(=O)O)C1=O)CN2CCc1ccccc1`, the Ki (commonly the equilibrium dissociation constant of an inhibitor or competing ligand from its target) stood at 11900 nM at B2 bradykinin receptor and 24.1 nM on B1 bradykinin receptor. Also, the Kb in the assay filed under Homo sapiens was 794 nM. For `NC(N)=NCCC[C@H](NC(=O)[C@@H](N)CCCN=C(N)N)C(=O)NCCCCCCCCCCC(=O)N[C@@H](CO)C(=O)N1Cc2ccccc2C[C@H]1C(=O)N1C2CCCCC2C[C@H]1C(=O)O` (stereo partly specified) (H-RR[Aun]S[Tic][Oic(3aξ,7aξ)]-OH), in the assay filed under Rattus norvegicus, the Kb is 79.4 nM. As to `NCCCC[C@H](N)C(=O)N[C@@H](CCCN=C(N)N)C(=O)N1CCC2(CC1)C(=O)N(CC(=O)N[C@@H](CO)C(=O)N[C@@H]1CSc3ccccc3N(CC(=O)O)C1=O)CN2c1ccccc1`, the NS result in assay [2] was “inactive”. Moreover, in assay [1], the NA result was “inactive”. Take `NCCCC[C@H](N)C(=O)N[C@@H](CCCN=C(N)N)C(=O)N1CCC2(CC1)C(=O)N(CC(=O)N[C@@H](CO)C(=O)N[C@@H]1CSc3ccccc3N(CC(=O)O)C1=O)CN2CCC1Cc2ccccc2C1`: the NS result in assay [2] was “inactive”. Further, the NA result in assay [1] was “inactive”. For the molecule `C[C@H](N)C(=O)N[C@@H](CCCN=C(N)N)C(=O)N1CCC2(CC1)C(=O)N(CC(=O)N[C@@H](CO)C(=O)N[C@@H]1CSc3ccccc3N(CC(=O)O)C1=O)CN2CCc1ccccc1`, the NS entry in assay [3] was “inactive”. In addition, the NA entry in assay [1] is “inactive”. As to `C[C@H](NC(=O)[C@@H](N)CCCCN)C(=O)N1CCC2(CC1)C(=O)N(CC(=O)N[C@@H](CO)C(=O)N[C@@H]1CSc3ccccc3N(CC(=O)O)C1=O)CN2CCc1ccccc1`, in assay [3], the NS entry is “inactive”. For the same molecule, in assay [1], the NA result was “inactive”. Take `C[C@H](NC(=O)CN1CN(CCc2ccccc2)C2(CCN(C(=O)[C@H](CCCN=C(N)N)NC(=O)[C@@H](N)CCCCN)CC2)C1=O)C(=O)N[C@@H]1CSc2ccccc2N(CC(=O)O)C1=O`: in assay [1], the NA entry is “inactive”. With `N=C(N)NCCCCC(=O)NC(CCCNC(=N)N)C(=O)N1CCC2(CC1)C(=O)N(CC(=O)NC(CO)C(=O)N[C@@H]1CSc3ccccc3N(CC(=O)O)C1=O)CN2CCc1ccccc1` (stereo partly specified), the NS entry in assay [3] was “inactive”. In assay [1], the NA entry is “inactive”. With `NCc1ccc(C(=O)NC(CCCN=C(N)N)C(=O)N2CCC3(CC2)C(=O)N(CC(=O)NC(CO)C(=O)N[C@@H]2CSc4ccccc4N(CC(=O)O)C2=O)CN3CCc2ccccc2)cc1` (stereo partly specified), the NS entry in assay [3] is “inactive”. In addition, in assay [1], the NA entry is “inactive”.

As for `N=C(N)NCCCC(NC(=O)C1CCNCC1)C(=O)N1CCC2(CC1)C(=O)N(CC(=O)NC(CO)C(=O)N[C@@H]1CSc3ccccc3N(CC(=O)O)C1=O)CN2CCc1ccccc1` (stereo partly specified), the NS entry in assay [3] is “inactive”. Besides, in assay [1], the NA result was “inactive”. In the case of `C[C@@H](O)[C@H](NC(=O)CN1CN(CCc2ccccc2)C2(CCN(C(=O)[C@H](CCCN=C(N)N)NC(=O)[C@@H](N)CCCCN)CC2)C1=O)C(=O)N[C@@H]1CSc2ccccc2N(CC(=O)O)C1=O`, the NA entry in assay [1] is “inactive”.
